This passage reports Activity and MIC results from ChEMBL document CHEMBL1144120, “In vitro evaluation of antifungal properties of phenylpropanoids and related compounds acting against dermatophytes” (1999).

The test system of one assay is Aspergillus flavus. The experiment in a line: Antifungal activity against Aspergillus flavus ATCC 9170 by agar dilution method. Format: functional, organism-based. An outline of the steps:
(§1)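 Sabouraud chloramphenicol agar dilution in 96-well plates. Strains were grown on Sabouraud chloramphenicol agar slants for 48 h at 30 °C and suspended in sterile distilled water, adjusted to 10^6 viable cells/mL. DMSO stocks were serially two-fold diluted into the agar to give 0.10–50 µg/mL, with DMSO ≤2% final. 5 µL inoculum per well; incubated 24, 48 or 72 h at 30 °C per control growth; MIC recorded.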
(In agar dilution, organisms are placed on agar that contains the substance at set levels.)

A further assay deals with Aspergillus fumigatus. The experiment in a line: Antifungal activity against Aspergillus fumigatus ATCC 26934 by agar dilution method. It counts as functional, organism-based. The procedure, abridged: as §1
The next assay has as its system Cryptococcus neoformans. The experiment in a line: Antifungal activity against Cryptococcus neoformans ATCC 32264 by agar dilution method. It counts as functional, organism-based. The procedure, abridged:
as §1

The subject of assay [1] is Nannizzia gypsea. The experiment in a line: Antifungal activity against Microsporum gypseum C 115 by agar dilution method. It counts as functional. The procedure, abridged: (§2)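 Dermatophytes were tested by agar dilution on Sabouraud chloramphenicol agar in 96-well plates. DMSO stock solutions were serially two-fold diluted into the medium to give final concentrations of 0.10–50 µg/mL, with DMSO not exceeding 2%. Each well received 5 µL of spore suspension.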

The test system of the next assay is Aspergillus niger. The experiment in a line: Antifungal activity against Aspergillus niger ATCC 9029 by agar dilution method. Format: functional, organism-based. The procedure, abridged:
as §1

The test system of the next assay is Microsporum canis. The assay is described as follows: Antifungal activity against Microsporum canis C 112 by agar dilution method. Format: functional. The procedure, abridged:
as §2

In assay [2] the test system is Trichophyton rubrum. The experiment in a line: Antifungal activity against Trichophyton rubrum C 113 by agar dilution method. Format: functional. The procedure, abridged:
as §2

The subject of another assay is Epidermophyton floccosum. The experiment in a line: Antifungal activity against Epidermophyton floccosum C 114 by agar dilution method. Format: functional. An outline of the steps: as §2
The subject of a further assay is Saccharomyces cerevisiae. The experiment in a line: Antifungal activity against Saccharomyces cerevisiae ATCC 9763 by agar dilution method. It counts as functional, organism-based. The procedure, abridged: as §1
For assay [3], the system named is Trichophyton mentagrophytes. The experiment in a line: Antifungal activity against Trichophyton mentagrophytes ATCC 9972 up to 50 ug/mL by agar dilution method. Format: functional, organism-based. The procedure, abridged: as §2
The test system of the next assay is Candida albicans. The experiment in a line: Antifungal activity against Candida albicans ATCC 10231 by agar dilution method. Format: functional, organism-based. An outline of the steps: as §1
In assay [4] the test system is Trichophyton mentagrophytes. The experiment in a line: Antifungal activity against Trichophyton mentagrophytes ATCC by agar dilution method. Format: functional. The procedure, abridged: as §2
Assay [5] relates to Trichophyton rubrum. The assay is described as follows: Antifungal activity against Trichophyton rubrum C 113 up to 50 ug/mL by agar dilution method. Format: functional, organism-based. An outline of the steps:
as §2

In assay [6] the test system is Nannizzia gypsea. The assay is described as follows: Antifungal activity against Microsporum gypseum C 115 up to 50 ug/mL by agar dilution method. Format: functional, organism-based. The procedure, abridged:
as §2

In brackets after ≈: the same amount, converted by molar mass. Activity calls are given as the source filed them. The rule behind the calls is not given here.

On to `COc1ccc(C(=O)C(C)Cl)cc1OC` (stereo unspecified), for which the result (in the assay with Aspergillus flavus; in the assay with Aspergillus fumigatus; in the assay with Cryptococcus neoformans; in the assay with Aspergillus niger; with Saccharomyces cerevisiae; in assay [3]) was inactive. Besides, in the assay on Candida albicans, the result was inactive. In addition, the MIC (in general, the least concentration at which growth counts as inhibited) was found to be 12.5 µg/mL (≈ 54.7 µM) against Nannizzia gypsea [1]; 3.12 µg/mL (≈ 13.6 µM) against Microsporum canis; 10 µg/mL (≈ 43.7 µM) against Trichophyton rubrum [2]; 0.15 µg/mL (≈ 0.656 µM) in the assay with Epidermophyton floccosum; 12.5 µg/mL (≈ 54.7 µM) in assay [4].

In the case of `CC(Br)C(=O)c1ccc2c(c1)OCO2` (stereo unspecified), the result (in the assay with Aspergillus flavus; with Aspergillus fumigatus; with Cryptococcus neoformans; in the assay with Aspergillus niger; with Saccharomyces cerevisiae; in assay [3]) was inactive. Moreover, in the assay on Candida albicans, the outcome was inactive. Also, the minimum inhibitory concentration (MIC) against Nannizzia gypsea [1] was determined as 25 µg/mL (≈ 97.2 µM); against Microsporum canis, 3.12 µg/mL (≈ 12.1 µM); against Trichophyton rubrum [2] it was 12.5 µg/mL (≈ 48.6 µM); in the assay on Epidermophyton floccosum, 6.25 µg/mL (≈ 24.3 µM); in assay [4], 20 µg/mL (≈ 77.8 µM).

As for `c1ccc2c(c1)ccc1ccccc12` [PHENANTHRENE], the result in the assay with Aspergillus flavus, with Aspergillus fumigatus, with Cryptococcus neoformans, with Aspergillus niger, with Saccharomyces cerevisiae and with Candida albicans was inactive. In addition, the minimal inhibitory concentration (MIC) (in the assay with Nannizzia gypsea [1]; against Microsporum canis; with Trichophyton rubrum [2]; against Epidermophyton floccosum; in assay [4]) was over 50 µg/mL in each case.

On to `CC(Br)C(=O)C1CCCCC1` (stereo unspecified), for which the outcome with Aspergillus flavus, in the assay on Aspergillus fumigatus, in the assay on Cryptococcus neoformans, in the assay on Aspergillus niger, in the assay on Saccharomyces cerevisiae and in the assay on Candida albicans was inactive. In addition, the minimum inhibitory concentration (MIC) with Nannizzia gypsea [1] was over 50 µg/mL; against Microsporum canis, over 50 µg/mL; against Trichophyton rubrum [2], over 50 µg/mL; against Epidermophyton floccosum, over 50 µg/mL; in assay [4], 50 µg/mL (≈ 228 µM).

With `CC(C)C(O)c1ccc2ccccc2c1` (stereo unspecified), the outcome in the assay on Aspergillus flavus, in the assay with Aspergillus fumigatus, in the assay with Cryptococcus neoformans, in the assay on Trichophyton rubrum [5], in the assay with Aspergillus niger and with Saccharomyces cerevisiae was inactive. The result in the assay on Candida albicans was inactive. Also, the MIC was determined as 25 µg/mL (≈ 125 µM) with Nannizzia gypsea [1]; 25 µg/mL (≈ 125 µM) in the assay on Microsporum canis; 12.5 µg/mL (≈ 62.4 µM) against Trichophyton rubrum [2]; 25 µg/mL (≈ 125 µM) against Epidermophyton floccosum; 12.5 µg/mL (≈ 62.4 µM) in assay [4].

Turning to `CC(=O)N1CCN(c2ccc(OCC3COC(Cn4ccnc4)(c4ccc(Cl)cc4Cl)O3)cc2)CC1` (stereo unspecified) [KETOCONAZOLE], the result with Aspergillus flavus, in the assay on Aspergillus fumigatus, with Cryptococcus neoformans, in the assay on Aspergillus niger, in the assay with Saccharomyces cerevisiae and with Candida albicans was inactive. In addition, the MIC against Nannizzia gypsea [1] was found to be 6.25 µg/mL (≈ 11.8 µM); against Microsporum canis it was 15 µg/mL (≈ 28.2 µM); in the assay with Trichophyton rubrum [2], 15 µg/mL (≈ 28.2 µM); against Epidermophyton floccosum it was 25 µg/mL (≈ 47 µM); in [4] it was 12.5 µg/mL (≈ 23.5 µM).

As for `COc1cc(C(=O)C(C)Br)cc(OC)c1OC` (stereo unspecified), the outcome in the assay on Aspergillus flavus, in the assay with Nannizzia gypsea [6], in the assay with Aspergillus fumigatus, with Cryptococcus neoformans, with Trichophyton rubrum [5] and with Aspergillus niger was inactive. Besides, the outcome (in the assay on Saccharomyces cerevisiae; in assay [3]; in the assay on Candida albicans) was inactive. Further, the minimal inhibitory concentration (MIC) in the assay with Nannizzia gypsea [1] was 50 µg/mL (≈ 165 µM); against Microsporum canis it was 15 µg/mL (≈ 49.5 µM); in the assay with Trichophyton rubrum [2] it was over 50 µg/mL; in the assay with Epidermophyton floccosum it was 8 µg/mL (≈ 26.4 µM); in [4], 12.5 µg/mL (≈ 41.2 µM).

In the case of `CCC(=O)c1cc2ccccc2c2ccccc12`, the result with Aspergillus flavus, with Aspergillus fumigatus, with Cryptococcus neoformans, in the assay on Aspergillus niger, with Saccharomyces cerevisiae and in the assay with Candida albicans was inactive. In addition, the minimal inhibitory concentration (MIC) with Nannizzia gypsea [1] was 6.25 µg/mL (≈ 26.7 µM); against Microsporum canis, 3 µg/mL (≈ 12.8 µM); with Trichophyton rubrum [2], 6.25 µg/mL (≈ 26.7 µM); in the assay with Epidermophyton floccosum it was 20 µg/mL (≈ 85.4 µM); in assay [4], 3 µg/mL (≈ 12.8 µM).

As for `COc1ccc(C(=O)C(C)Br)cc1OC` (stereo unspecified), the outcome with Aspergillus flavus, with Aspergillus fumigatus, with Cryptococcus neoformans, with Trichophyton rubrum [5], with Aspergillus niger and with Saccharomyces cerevisiae was inactive. The result (in [3]; in the assay on Candida albicans) was inactive. Besides, the MIC is 40 µg/mL (≈ 146 µM) against Nannizzia gypsea [1]; 12.5 µg/mL (≈ 45.8 µM) in the assay on Microsporum canis; over 50 µg/mL in the assay on Trichophyton rubrum [2]; 3 µg/mL (≈ 11 µM) in the assay on Epidermophyton floccosum; 25 µg/mL (≈ 91.5 µM) in assay [4].

`CC(C)C(O)c1cc2ccccc2c2ccccc12` (stereo unspecified): the outcome with Aspergillus flavus, in the assay with Aspergillus fumigatus, with Cryptococcus neoformans, in the assay with Aspergillus niger, in the assay with Saccharomyces cerevisiae and with Candida albicans was inactive. Besides, the MIC against Nannizzia gypsea [1] turned out to be 6.25 µg/mL (≈ 25 µM); in the assay on Microsporum canis, 6.25 µg/mL (≈ 25 µM); in the assay on Trichophyton rubrum [2], 10 µg/mL (≈ 39.9 µM); against Epidermophyton floccosum, 10 µg/mL (≈ 39.9 µM); in assay [4] it was 6.25 µg/mL (≈ 25 µM).

For `CC(C)C(=O)c1cc2ccccc2c2ccccc12`, the result in the assay with Aspergillus flavus, in the assay with Aspergillus fumigatus, in the assay with Cryptococcus neoformans, in the assay with Aspergillus niger, with Saccharomyces cerevisiae and in the assay with Candida albicans was inactive. Also, the minimal inhibitory concentration (MIC) in the assay with Nannizzia gypsea [1] is 20 µg/mL (≈ 80.5 µM); with Microsporum canis, 20 µg/mL (≈ 80.5 µM); against Trichophyton rubrum [2], 20 µg/mL (≈ 80.5 µM); in the assay with Epidermophyton floccosum it was 20 µg/mL (≈ 80.5 µM); in assay [4], 6.25 µg/mL (≈ 25.2 µM).

As for `c1ccc2ccccc2c1` [NAPHTHALENE], the outcome with Aspergillus flavus, with Aspergillus fumigatus, in the assay on Cryptococcus neoformans, with Aspergillus niger, in the assay with Saccharomyces cerevisiae and in the assay on Candida albicans was inactive. Besides, the MIC (in the assay on Nannizzia gypsea [1]; in the assay on Microsporum canis; against Trichophyton rubrum [2]; in the assay with Epidermophyton floccosum; in assay [4]) was over 50 µg/mL in each case.

Turning to `C[C@@H]1[C@H](O)[C@@H](C)/C=C/C=C/C=C/C=C/C=C/C=C/C=C/[C@H](O[C@@H]2O[C@H](C)[C@@H](O)[C@H](N)[C@@H]2O)C[C@@H]2O[C@](O)(C[C@@H](O)C[C@@H](O)[C@H](O)CC[C@@H](O)C[C@@H](O)CC(=O)O[C@H]1C)C[C@H](O)[C@H]2C(=O)O` [AMPHOTERICIN B], the result in the assay with Aspergillus flavus, in the assay with Aspergillus fumigatus, in the assay on Cryptococcus neoformans, with Aspergillus niger, in the assay on Saccharomyces cerevisiae and with Candida albicans was inactive. The minimal inhibitory concentration (MIC) was 6.25 µg/mL (≈ 6.76 µM) with Nannizzia gypsea [1]; over 50 µg/mL with Microsporum canis; 25 µg/mL (≈ 27.1 µM) against Trichophyton rubrum [2]; 0.3 µg/mL (≈ 0.325 µM) in the assay on Epidermophyton floccosum; 6.25 µg/mL (≈ 6.76 µM) in assay [4].
